ChEMBL document CHEMBL1150162, “Antimicrobial activities of naphthazarins from Arnebia euchroma” (2002)
Values after ≈ are worked out from the molar mass of the structure shown. Active and inactive are the calls of the source. The calls are words filed in the database; no cut-off is given here.

What was measured:
Enterococcus faecalis [1] = experiment: Antibacterial activity against Enterococcus faecalis after 24 hrs by broth microdilution method; type: functional
How it was run: (§1)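 2-fold serial dilutions of test agent in LB broth, DMSO under 5% final. Inoculum about 5 × 10^5 CFU/mL, confirmed by LB agar plating. Incubated 24 h at 35 °C in ambient air. MIC is the lowest concentration with no visible growth. Three repeats; oxacillin, vancomycin and chloramphenicol as positive controls.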

Enterococcus faecalis [2] = experiment: Antibacterial activity against Enterococcus faecalis after 48 hrs by broth microdilution method; type: functional
Enterococcus faecium [3] = experiment: Antibacterial activity against vancomycin-resistant Enterococcus faecium F935 expressing VanA after 24 hrs by broth microdilution method; type: functional; conditions: F935, 24 h; how it was run: as §1
Enterococcus faecium [4] = experiment: Antibacterial activity against vancomycin-resistant Enterococcus faecium F935 expressing VanA after 48 hrs by broth microdilution method; type: functional
Enterococcus faecalis [5] = experiment: Antibacterial activity against vancomycin-resistant Enterococcus faecalis CKU-17 expressing VanB after 24 hrs by broth microdilution method; type: functional; conditions: CKU-17, 24 h; how it was run: as §1
Enterococcus faecalis [6] = experiment: Antibacterial activity against vancomycin-resistant Enterococcus faecalis CKU-17 expressing VanB after 48 hrs by broth microdilution method; type: functional
Escherichia coli = experiment: Antibacterial activity against Escherichia coli up to 100 ug/mL after 24 hrs by broth microdilution method; type: functional, organism-based
How it was run: (§2)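 Broth microdilution with 2-fold serial dilutions in LB broth, compounds from DMSO stocks (DMSO below 5% final), inoculum about 5 × 10^5 CFU/mL. Incubated 24 h at 35 °C in ambient air. MIC is the lowest concentration with no visible growth. Experiments repeated three times.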

Pseudomonas aeruginosa = experiment: Antibacterial activity against Pseudomonas aeruginosa up to 100 ug/mL after 24 hrs by broth microdilution method; type: functional, organism-based; how it was run: as §2
Staphylococcus aureus [7] = experiment: Ratio of MBC to MIC for Staphylococcus aureus; type: functional
Enterococcus faecalis [8] = experiment: Ratio of MBC to MIC for Enterococcus faecalis; type: functional
Enterococcus faecium [9] = experiment: Ratio of MBC to MIC for vancomycin-resistant Enterococcus faecium F935 expressing VanA; type: functional
HepG2 = experiment: Cytotoxicity against human HepG2 cells after 48 hrs by MTT assay; type: functional; conditions: HepG2, 48 h, read-out: CD50 (the source's name)
How it was run: (§3)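 Cells seeded at 5 × 10^3 per well, grown 24 h, then given 2-fold dilutions of sample for 48 h. Medium replaced with serum-free medium, MTT added (5 mg/mL stock) for 2 h at 37 °C, formazan dissolved in DMSO, OD read at 550 nm. CD50 is the concentration giving 50% reduction in net cell increase. Quadruplicate, repeated at least twice.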

HeLa = experiment: Cytotoxicity against human HeLa cells after 48 hrs by MTT assay; type: functional; conditions: read-out: CD50 (the source's name); how it was run: as §3
OVCAR-3 = experiment: Cytotoxicity against human OVCAR-3 cells after 48 hrs by MTT assay; type: functional; conditions: OVCAR-3, 48 h, read-out: CD50 (the source's name); how it was run: as §3
Staphylococcus aureus [10] = experiment: Antibacterial activity against Staphylococcus aureus after 24 hrs by broth microdilution method; type: functional
How it was run: (§4)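 2-fold serial dilutions of test agent in […], DMSO under 5% final. Inoculum about 5 × 10^5 CFU/mL, confirmed by LB agar plating. Incubated 24 h at 35 °C in ambient air. MIC is the lowest concentration with no visible growth. Three repeats; oxacillin, vancomycin and chloramphenicol as positive controls.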

Staphylococcus aureus [11] = experiment: Antibacterial activity against Staphylococcus aureus after 48 hrs by broth microdilution method; type: functional
Staphylococcus aureus [12] = experiment: Antibacterial activity against methicillin-resistant Staphylococcus aureus 8-8S after 24 hrs by broth microdilution method; type: functional; how it was run: as §4
Staphylococcus aureus [13] = experiment: Antibacterial activity against methicillin-resistant Staphylococcus aureus 8-8S after 48 hrs by broth microdilution method; type: functional

| Structure (SMILES) | MIC (Enterococcus faecalis [1]) [µg/mL] | MBC (Enterococcus faecalis [2]) | MIC (Enterococcus faecium [3]) [µg/mL] | MBC (Enterococcus faecium [4]; F935, 48 h) [µg/mL] | MIC (Enterococcus faecalis [5]) [µg/mL] | MBC (Enterococcus faecalis [6]; CKU-17, 48 h) [µg/mL] | Activity (Escherichia coli) | Activity (Pseudomonas aeruginosa) | Ratio (Staphylococcus aureus [7]) | Ratio (Enterococcus faecalis [8]) | Ratio (Enterococcus faecium [9]) | CC50 (HepG2) [µg/mL] | CC50 (HeLa) [µg/mL] | CC50 (OVCAR-3) [µg/mL] | MIC (Staphylococcus aureus [10]) [µg/mL] | MBC (Staphylococcus aureus [11]) [µg/mL] | MIC (Staphylococcus aureus [12]) [µg/mL] | MBC (Staphylococcus aureus [13]) | MBC (Enterococcus faecium [4]) | MBC (Enterococcus faecalis [6]) |
| --- | --- | --- | --- | --- | --- | --- | --- | --- | --- | --- | --- | --- | --- | --- | --- | --- | --- | --- | --- | --- |
| CC[C@H](C)C(=O)O[C@@H](CC=C(C)C)C1=CC(=O)c2c(O)ccc(O)c2C1=O | 1.56 (≈ 4.19 µM) | 3.13 µg/mL (≈ 8.4 µM) | 1.56 (≈ 4.19 µM) | 3.13 (≈ 8.4 µM) | 1.56 (≈ 4.19 µM) | 3.13 (≈ 8.4 µM) | inactive | inactive | <=2 | <=2 | <=2 | 0.6 (≈ 1.61 µM) | 0.8 (≈ 2.15 µM) | 0.6 (≈ 1.61 µM) | 0.78 (≈ 2.09 µM) | 0.78 (≈ 2.09 µM) | 1.56 (≈ 4.19 µM) | 1.56 µg/mL (≈ 4.19 µM) |  |  |
| CC[C@@H](C)C(=O)O[C@@H](CC=C(C)C)C1=CC(=O)c2c(O)ccc(O)c2C1=O | 3.13 (≈ 8.4 µM) | 6.25 µg/mL (≈ 16.8 µM) | 3.13 (≈ 8.4 µM) | 6.25 (≈ 16.8 µM) | 3.13 (≈ 8.4 µM) | 6.25 (≈ 16.8 µM) | inactive | inactive | <=2 | <=2 | <=2 | 5 (≈ 13.4 µM) | 3.9 (≈ 10.5 µM) | 1.7 (≈ 4.56 µM) | 1.56 (≈ 4.19 µM) | 1.56 (≈ 4.19 µM) | 3.13 (≈ 8.4 µM) | 3.13 µg/mL (≈ 8.4 µM) |  |  |
| CC(C)=CC[C@H](OC(=O)/C=C/c1ccc2c(c1)OCO2)C1=CC(=O)c2c(O)ccc(O)c2C1=O | 100 (≈ 216 µM) | > 100 µg/mL | 50 (≈ 108 µM) | 50 (≈ 108 µM) | 50 (≈ 108 µM) | 50 (≈ 108 µM) | inactive | inactive |  |  |  | 2.1 (≈ 4.54 µM) | 1.5 (≈ 3.24 µM) | 1 (≈ 2.16 µM) | 50 (≈ 108 µM) | 100 (≈ 216 µM) | 50 (≈ 108 µM) | 50 µg/mL (≈ 108 µM) |  |  |
| CC(C)=CC[C@H](OC(=O)C=C(C)C)C1=CC(=O)c2c(O)ccc(O)c2C1=O | 3.13 (≈ 8.45 µM) | 3.13 µg/mL (≈ 8.45 µM) | 3.13 (≈ 8.45 µM) | 3.13 (≈ 8.45 µM) | 3.13 (≈ 8.45 µM) | 3.13 (≈ 8.45 µM) | inactive | inactive | <=2 | <=2 | <=2 | 2.6 (≈ 7.02 µM) | 1.8 (≈ 4.86 µM) | 1.6 (≈ 4.32 µM) | 1.56 (≈ 4.21 µM) | 1.56 (≈ 4.21 µM) | 1.56 (≈ 4.21 µM) | 3.13 µg/mL (≈ 8.45 µM) |  |  |
| CC(=O)O[C@H](CC=C(C)C)C1=CC(=O)c2c(O)ccc(O)c2C1=O [ACETYLSHIKONIN] | 3.13 (≈ 9.48 µM) | 3.13 µg/mL (≈ 9.48 µM) | 6.25 (≈ 18.9 µM) | 6.25 (≈ 18.9 µM) | 6.25 (≈ 18.9 µM) | 6.25 (≈ 18.9 µM) | inactive | inactive | <=2 | <=2 | <=2 |  |  |  | 1.56 (≈ 4.72 µM) | 1.56 (≈ 4.72 µM) | 1.56 (≈ 4.72 µM) | 1.56 µg/mL (≈ 4.72 µM) |  |  |
| O=C(N[C@H](CO)[C@H](O)c1ccc([N+](=O)[O-])cc1)C(Cl)Cl [CHLORAMPHENICOL] | 6.25 (≈ 19.3 µM) | inactive | 6.25 (≈ 19.3 µM) |  | 6.25 (≈ 19.3 µM) |  |  |  |  |  |  |  |  |  |  |  |  |  | inactive | inactive |
| CC(C)=CC[C@H](OC(=O)/C=C/c1ccccc1)C1=CC(=O)c2c(O)ccc(O)c2C1=O [CINNAMOYL ALKANNIN] | 100 (≈ 239 µM) | > 100 µg/mL | 25 (≈ 59.7 µM) | 100 (≈ 239 µM) | 25 (≈ 59.7 µM) | 100 (≈ 239 µM) | inactive | inactive |  |  |  | 3.8 (≈ 9.08 µM) | 3.6 (≈ 8.6 µM) | 2.4 (≈ 5.74 µM) | 50 (≈ 119 µM) | 100 (≈ 239 µM) | 50 (≈ 119 µM) | > 100 µg/mL |  |  |
| Cc1onc(-c2ccccc2)c1C(=O)N[C@@H]1C(=O)N2[C@@H]1SC(C)(C)[C@@H]2C(=O)O [OXACILLIN] | 25 (≈ 62.3 µM) | 50 µg/mL (≈ 125 µM) | > 100 |  | > 100 |  |  |  |  |  |  |  |  |  | 0.39 (≈ 0.971 µM) | 0.39 (≈ 0.971 µM) | > 100 | inactive | inactive | inactive |
| CC(C)=CC[C@@H](O)C1=CC(=O)c2c(O)ccc(O)c2C1=O [SHIKONIN] | 50 (≈ 173 µM) | 50 µg/mL (≈ 173 µM) | 50 (≈ 173 µM) | 50 (≈ 173 µM) | 25 (≈ 86.7 µM) | 50 (≈ 173 µM) | inactive | inactive | <=2 | <=2 | <=2 |  |  |  | 6.25 (≈ 21.7 µM) | 12.5 (≈ 43.4 µM) | 6.25 (≈ 21.7 µM) | 12.5 µg/mL (≈ 43.4 µM) |  |  |
| CN[C@H](CC(C)C)C(=O)N[C@H]1C(=O)N[C@@H](CC(N)=O)C(=O)N[C@H]2C(=O)N[C@H]3C(=O)N[C@H](C(=O)N[C@H](C(=O)O)c4cc(O)cc(O)c4-c4cc3ccc4O)[C@H](O)c3ccc(c(Cl)c3)Oc3cc2cc(c3O[C@@H]2O[C@H](CO)[C@@H](O)[C@H](O)[C@H]2O[C@H]2C[C@](C)(N)[C@H](O)[C@H](C)O2)Oc2ccc(cc2Cl)[C@H]1O [VANCOMYCIN] | 3.13 (≈ 2.16 µM) | inactive | > 100 |  | > 100 |  |  |  |  |  |  |  |  |  | 1.56 (≈ 1.08 µM) | 1.56 (≈ 1.08 µM) | 1.56 (≈ 1.08 µM) | 1.56 µg/mL (≈ 1.08 µM) | inactive | inactive |
